Data taken from ChEMBL document CHEMBL4033794, “Discovery of Trifluoromethyl Glycol Carbamates as Potent and Selective Covalent Monoacylglycerol Lipase (MAGL) Inhibitors for Treatment of Neuroinflammation” (J Med Chem, 2018).
The source made the active and inactive calls. The calls are words filed in the database; no cut-off is given here.

What was measured:
[1] = molecular target: T1, Monoglyceride lipase (Homo sapiens, UniProt Q99685); assay: Inhibition of recombinant human MAGL using fluorogenic-7HCA as substrate preincubated for 30 mins followed by substrate addition measured after 60 mins by fluorescence based assay
T1 sequence (Q99685 whole entry): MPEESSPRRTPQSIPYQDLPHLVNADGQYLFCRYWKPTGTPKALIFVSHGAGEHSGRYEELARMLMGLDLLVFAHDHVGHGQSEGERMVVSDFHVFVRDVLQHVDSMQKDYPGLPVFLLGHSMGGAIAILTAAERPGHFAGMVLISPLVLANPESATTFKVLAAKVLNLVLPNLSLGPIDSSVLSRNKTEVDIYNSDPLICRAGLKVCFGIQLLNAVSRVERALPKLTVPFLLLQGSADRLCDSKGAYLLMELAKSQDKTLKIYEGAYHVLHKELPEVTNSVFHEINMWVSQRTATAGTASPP

[2] = Lipophilicity, log D of the compound by HPLC analysis; type: physicochemical
Method in brief: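 LogD determined by an HPLC-based (eLogD) method.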

[3] = molecular target: T2, Fatty-acid amide hydrolase 1 (Homo sapiens, UniProt O00519); assay: Inhibition of recombinant human FAAH using fluorogenic arachidonoyl-AMC as substrate preincubated for 30 mins followed by substrate addition measured after 60 mins by fluorescence based assay
T2 sequence (O00519 whole entry): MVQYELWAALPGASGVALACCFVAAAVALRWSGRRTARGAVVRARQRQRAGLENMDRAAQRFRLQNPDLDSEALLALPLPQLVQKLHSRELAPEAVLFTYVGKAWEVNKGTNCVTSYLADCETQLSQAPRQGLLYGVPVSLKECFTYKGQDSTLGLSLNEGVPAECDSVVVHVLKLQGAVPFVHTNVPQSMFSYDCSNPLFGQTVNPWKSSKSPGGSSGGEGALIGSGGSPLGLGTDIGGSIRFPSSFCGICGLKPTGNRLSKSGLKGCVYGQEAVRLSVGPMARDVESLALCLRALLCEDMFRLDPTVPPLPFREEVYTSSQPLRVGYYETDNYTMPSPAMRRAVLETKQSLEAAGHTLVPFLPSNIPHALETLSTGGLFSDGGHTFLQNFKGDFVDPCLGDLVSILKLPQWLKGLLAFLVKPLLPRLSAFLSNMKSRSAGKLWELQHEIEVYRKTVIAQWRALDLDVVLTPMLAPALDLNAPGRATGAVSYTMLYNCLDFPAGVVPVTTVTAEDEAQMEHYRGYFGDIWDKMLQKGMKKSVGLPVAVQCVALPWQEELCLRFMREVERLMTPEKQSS
Method in brief: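 Human recombinant FAAH (0.0125 U final) in 50 mM Tris pH 9.0, 1 mM EDTA, preincubated 30 min at room temperature with compound (30 μM to 0.3 nM final); arachidonoyl-AMC 5 μM added, 60 min reaction, read Ex/Em 355/460. Inhibition vs no-compound and full-inhibition controls; four-parameter fit; geometric mean of ≥3 experiments.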

[4] = species on record: Homo sapiens; assay: Selectivity ratio of IC50 for recombinant human FAAH to IC50 for recombinant human MAGL
[5] = molecular target: T3, Monoglyceride lipase (Homo sapiens) (UniProt Q99685); assay: Inhibition of recombinant human MAGL assessed as Kintact to Ki ratio using fluorogenic-7HCA as substrate measured after 60 mins by fluorescence based assay
T3 sequence (whole entry): T1 sequence (Q99685 whole entry)
Method in brief: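 Same MAGL fluorogenic setup (88 pM enzyme, 5 μM 7-HCA, HEPES pH 7.4 buffer) but substrate added immediately without preincubation; fluorescence read every minute to obtain progress curves across decreasing inhibitor concentrations; kobs derived per concentration and kinact/KI taken from plot of kobs versus concentration.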

[6] = Kinetic solubility of the compound at pH 7.4; type: physicochemical; conditions: buffer, read-out: Kinetic_solubility
[7] = molecular target: T4, Monoacylglycerol lipase ABHD6 (Homo sapiens) (UniProt Q9BV23); assay: Inhibition of human ABHD6 at 10 uM
T4 sequence (whole entry): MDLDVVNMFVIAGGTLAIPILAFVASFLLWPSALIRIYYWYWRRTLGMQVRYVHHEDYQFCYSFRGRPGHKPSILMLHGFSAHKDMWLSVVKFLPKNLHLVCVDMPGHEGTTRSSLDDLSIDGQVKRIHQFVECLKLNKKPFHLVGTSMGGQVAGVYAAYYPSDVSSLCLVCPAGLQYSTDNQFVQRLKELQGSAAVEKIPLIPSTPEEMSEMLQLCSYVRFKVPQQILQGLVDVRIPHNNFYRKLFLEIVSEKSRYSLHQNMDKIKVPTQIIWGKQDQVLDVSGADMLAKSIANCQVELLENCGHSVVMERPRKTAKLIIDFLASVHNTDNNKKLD
Method in brief: (§1)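 Panel of 42 human serine hydrolases, each exposed to inhibitor at 10 µM; activity expressed as percent inhibition.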

[8] = molecular target: T5, CES1 (liver carboxylesterase 1) (Homo sapiens, UniProt P23141); assay: (§2) Inhibition of human CES1 at 10 uM; method in brief: as §1
T5 sequence (P23141 whole entry): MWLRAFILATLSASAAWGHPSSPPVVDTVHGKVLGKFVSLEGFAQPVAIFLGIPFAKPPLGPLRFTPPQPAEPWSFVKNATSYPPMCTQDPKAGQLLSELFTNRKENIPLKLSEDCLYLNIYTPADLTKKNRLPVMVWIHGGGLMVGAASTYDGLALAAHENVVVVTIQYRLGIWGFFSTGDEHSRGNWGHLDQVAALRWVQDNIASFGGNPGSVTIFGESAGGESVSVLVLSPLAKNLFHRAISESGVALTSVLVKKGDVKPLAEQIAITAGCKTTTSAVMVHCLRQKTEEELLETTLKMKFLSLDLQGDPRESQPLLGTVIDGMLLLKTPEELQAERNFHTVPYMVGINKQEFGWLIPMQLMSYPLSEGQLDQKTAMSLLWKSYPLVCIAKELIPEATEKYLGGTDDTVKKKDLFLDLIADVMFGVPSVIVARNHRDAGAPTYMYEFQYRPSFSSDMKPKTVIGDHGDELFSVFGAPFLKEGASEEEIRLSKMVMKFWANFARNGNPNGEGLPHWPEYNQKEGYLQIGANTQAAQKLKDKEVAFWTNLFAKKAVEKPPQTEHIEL

[9] = Lipophilicity, log D of the compound at pH 7.4 by shake flask method; type: physicochemical; conditions: buffer
[10] = Intrinsic clearance in human liver microsomes; type: ADME, microsome; conditions: read-out: CLH
Method in brief: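 Substrate depletion in human liver microsomes; intrinsic clearance scaled to mL/min/kg.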

[11] = molecular target: T6, Cocaine esterase (Homo sapiens, UniProt O00748); assay: Inhibition of human CES2 at 10 uM; method in brief: as §1
T6 sequence (O00748 whole entry): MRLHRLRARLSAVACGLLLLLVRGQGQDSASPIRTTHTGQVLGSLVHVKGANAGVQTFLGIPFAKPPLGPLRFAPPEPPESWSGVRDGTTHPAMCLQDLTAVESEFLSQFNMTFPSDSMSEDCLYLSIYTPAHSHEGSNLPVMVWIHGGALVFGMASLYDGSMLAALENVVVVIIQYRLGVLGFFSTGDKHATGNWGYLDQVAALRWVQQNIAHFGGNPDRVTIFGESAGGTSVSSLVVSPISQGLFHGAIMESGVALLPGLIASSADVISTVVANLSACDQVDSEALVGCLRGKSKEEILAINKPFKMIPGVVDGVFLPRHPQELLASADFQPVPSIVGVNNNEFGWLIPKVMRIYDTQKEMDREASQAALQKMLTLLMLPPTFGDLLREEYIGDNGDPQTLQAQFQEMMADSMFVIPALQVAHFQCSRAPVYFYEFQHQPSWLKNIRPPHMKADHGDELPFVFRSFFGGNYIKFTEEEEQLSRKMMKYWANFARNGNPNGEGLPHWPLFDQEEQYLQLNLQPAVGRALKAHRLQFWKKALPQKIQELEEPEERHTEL

[12] = molecular target: T7, Fatty-acid amide hydrolase 1 (Homo sapiens) (UniProt O00519); assay: Inhibition of human FAAH at 10 uM; method in brief: as §1
T7 sequence (whole entry): T2 sequence (O00519 whole entry)

[13] = molecular target: T8, Liver carboxylesterase 1 (Homo sapiens, UniProt P23141); assay: as §2; conditions: 10 µM; method in brief: as §1
T8 sequence (P23141 whole entry): T5 sequence (P23141 whole entry)

[14] = molecular target: T9, Fatty-acid amide hydrolase 2 (Homo sapiens) (UniProt Q6GMR7); assay: Inhibition of human FAAH2 at 10 uM; method in brief: as §1
T9 sequence (whole entry): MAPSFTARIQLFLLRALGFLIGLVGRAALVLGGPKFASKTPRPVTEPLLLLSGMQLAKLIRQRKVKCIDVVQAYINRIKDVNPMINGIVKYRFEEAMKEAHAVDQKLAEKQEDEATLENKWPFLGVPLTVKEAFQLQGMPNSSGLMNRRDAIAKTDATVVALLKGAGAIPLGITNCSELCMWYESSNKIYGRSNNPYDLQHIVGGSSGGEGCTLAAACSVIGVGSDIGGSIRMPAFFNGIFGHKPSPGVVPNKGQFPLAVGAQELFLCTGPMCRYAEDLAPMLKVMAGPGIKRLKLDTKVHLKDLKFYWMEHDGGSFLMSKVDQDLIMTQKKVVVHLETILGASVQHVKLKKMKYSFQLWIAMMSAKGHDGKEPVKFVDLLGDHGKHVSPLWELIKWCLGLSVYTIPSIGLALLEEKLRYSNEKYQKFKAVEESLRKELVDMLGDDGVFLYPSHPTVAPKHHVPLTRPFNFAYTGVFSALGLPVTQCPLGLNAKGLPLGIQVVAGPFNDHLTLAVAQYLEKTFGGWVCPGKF

| SMILES | IC50 [1] | logD [2] | IC50 [3] | Ratio [5] | further results |
| --- | --- | --- | --- | --- | --- |
| CC(OC(=O)N1C[C@@H]2[C@H](C1)[C@H]2c1ccn(-c2ccc(F)cc2)n1)C(F)(F)F (some centres not stated) | 0.242 µM | 4.8 | > 23 µM |  | Ratio IC50 [4]: > 95 |
| COC[C@@H](OC(=O)N1C[C@@H]2[C@H](C1)[C@H]2c1ccn(-c2ccc(F)cc2)n1)C(F)(F)F | 0.354 µM | 4.2 | 1.94 µM | 110 M⁻¹ s⁻¹ |  |
| O=C(O[C@H](CCO)C(F)(F)F)N1C[C@@H]2[C@H](C1)[C@H]2c1ccn(-c2ccc(F)cc2)n1 | 0.582 µM | 4.2 | > 12 µM | 4570 M⁻¹ s⁻¹ | CLint scaled [10]: < 12 mL/min/kg |
| O=C(OCC(F)(F)F)N1C[C@@H]2[C@H](C1)[C@H]2c1ccn(-c2ccc(F)cc2)n1 | 0.445 µM | 4.2 | 0.97 µM | 103 M⁻¹ s⁻¹ |  |
| O=C(O[C@@H](CO)C(F)(F)F)N1C[C@@H]2[C@H](C1)[C@H]2c1ccn(-c2ccc(F)cc2)n1 | 0.89 µM | 3.9 | 26 µM |  | CLint scaled [10]: < 8 mL/min/kg |
| O=C(Oc1ccc([N+](=O)[O-])cc1)N1CCC(C(O)(c2ccc3c(c2)OCO3)c2ccc3c(c2)OCO3)CC1 |  | 5.1 | > 11 µM |  |  |

More lines, main results first:

| IC50 [1] | logD [2] | IC50 [3] | Ratio [5] | SMILES | further results |
| --- | --- | --- | --- | --- | --- |
| 0.026 µM | 4.3 | 1.9 µM | 1580 M⁻¹ s⁻¹ | O=C(O[C@H](CF)C(F)(F)F)N1C[C@@H]2[C@H](C1)[C@H]2c1ccn(-c2ccc(F)cc2)n1 | Ratio IC50 [4]: 73 |
| 0.001 to 0.0014 µM | 5.6 | 4.3 µM | 41700 M⁻¹ s⁻¹ | O=C(OC(C(F)(F)F)C(F)(F)F)N1C[C@@H]2[C@H](C1)[C@H]2c1ccn(-c2ccc(F)cc2)n1 | solubility kinetic [6]: < 1 µM; inhibition [7]: 95%; inhibition at 10 µM [8]: 58%; Ratio IC50 [4]: 3000 to 4300 |
| 0.024 µM |  | 0.018 µM | 2880 M⁻¹ s⁻¹ | O=C(Oc1ccc([N+](=O)[O-])cc1)N1C[C@@H]2[C@H](C1)[C@H]2c1ccn(-c2ccc(F)cc2)n1 | logD [9]: 4.2 |
| 0.132 µM | 4 | > 30 µM | 244 M⁻¹ s⁻¹ | O=C(OC[C@@H](O)C(F)(F)F)N1C[C@@H]2[C@H](C1)[C@H]2c1ccn(-c2ccc(F)cc2)n1 | CLint scaled [10]: 9.4 mL/min/kg |
| 0.046 µM |  | 3.6 µM | 156 M⁻¹ s⁻¹ | O=C(ON1C(=O)CCC1=O)N1C[C@@H]2[C@H](C1)[C@H]2c1ccn(-c2ccc(F)cc2)n1 | inhibition (INH) [11]: Not Active; logD [9]: 2.6; inhibition [12]: inactive; inhibition [7]: inactive; inhibition (INH) [13]: Not Active; inhibition [14]: inactive |
| 0.006 µM | 3.9 | 14 µM |  | O=C(OC(CO)C(F)(F)F)N1C[C@@H]2[C@H](C1)[C@H]2c1ccn(-c2ccc(F)cc2)n1 (some centres not stated) |  |
